The test system of assay [1] is Rattus norvegicus. As to the kind of experiment: Antiallergic activity by passive cutaneous anaphylaxis test after intravenous administration. The conditions noted are these: read-out: ID50 (the source's name). Type of assay: functional. Summed up: (§1)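 Adult female Sprague-Dawley rats (200 g, five per group) sensitized intradermally at two sites with rat reaginic anti-ovalbumin serum; after 48 h, challenged with chicken ovalbumin 20 mg/kg plus Evans blue 40 mg/kg. Compound iv at 32, 3.2, 0.32 µmol/kg at challenge. Dermal bluing area measured 30 min later; ≥3 doses, ID50 from dose-response regression; Student's t test.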

In assay [2] the test system is Rattus norvegicus. In words: Antiallergic activity was evaluated by passive cutaneous anaphylaxis test after intra venous administration; insoluble. Format: functional, organism-based. Summed up:
as §1

Assay [3] has as its system Rattus norvegicus. In words: Inhibition of Evans blue extravasation by 50% in rats after intra peritoneal administration. Type of assay: functional. The method, boiled down: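 Male Sprague-Dawley rats (~250 g, six per group) sensitized ip with 1 mL anti-ovalbumin reaginic serum; 4 h later Evans blue iv, then ovalbumin 1 mg/rat ip in Tris buffer. Compound ip 30 s before challenge, ≥3 doses. Peritoneal fluid collected at 3 min; extravasated dye read at 615 nm. ID50 from dose-response regression; Student's t test.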

The test system of assay [4] is Rattus norvegicus. As to the kind of experiment: Inhibition of histamine release by 50% in rats after intra peritoneal administration. Format: functional. Summed up:
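Male Sprague-Dawley rats (~250 g, six per group) passively sensitized ip with anti-ovalbumin reaginic serum, challenged 4 h later with ip ovalbumin 1 mg/rat; compound ip 30 s before antigen, ≥3 doses. Peritoneal fluid taken 3 min post-challenge, centrifuged at 150 g; histamine in supernatant measured fluorometrically (autoanalyzer). ID50 from dose-response regression curve; Student's t test.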

On to `CCOC(=O)C1=CNC2=C(/C=N/c3cccc(C(=O)O)c3)CCC(C)N2C1=O` (centres undefined), for which the ED50 with Rattus norvegicus [1] was 100 µmol/kg.
Same read-out and setting: then `CC1CCCc2ncc(C(=O)O)c(=O)n21` (centres undefined), with 240 µmol/kg.
For `CC1CCC(/C=N/c2ccc(F)cc2)=C2NC=C(C(=O)O)C(=O)N21` (centres undefined), in the assay on Rattus norvegicus [1], the ED50 worked out at 10.6 µmol/kg.
For the molecule `CC1CCN2C(=O)C(C(=O)O)=CNC2=C1/C=N/c1ccccc1` (centres undefined), in the assay on Rattus norvegicus [2], the ID50 entry is on record as “Insoluble”.
`C[C@H]1CC/C(=N\Nc2ccccc2)c2ncc(/C=C/C(=O)O)c(=O)n21`: in the assay on Rattus norvegicus [1], the ED50 came to 0.15 µmol/kg.
Take `CC1CCC(/C=N/c2ccccc2C(=O)O)=C2NC=C(C(=O)O)C(=O)N21` (centres undefined): the results for the ID50 in the assay with Rattus norvegicus [3] and with Rattus norvegicus [4] were 140 nmol/kg and 10 nmol/kg, respectively. Also, the ED50 with Rattus norvegicus [1] worked out at 1.11 µmol/kg.
Take `Cc1cccc(/N=C/C2=C3NC=C(C(=O)O)C(=O)N3[C@H](C)CC2)c1`: the ED50 in the assay with Rattus norvegicus [1] came to 66.9 µmol/kg.
For `CC(=O)c1ccc(/N=C/C2=C3NC=C(C(=O)O)C(=O)N3C(C)CC2)cc1` (centres undefined), in the assay with Rattus norvegicus [1], the ED50 was found to be 0.75 µmol/kg.
Turning to `CC1CCC(/C=N/c2ccccc2F)=C2NC=C(C(=O)O)C(=O)N21` (centres undefined), the ED50 with Rattus norvegicus [1] came to 14.5 µmol/kg.
As for `CCOc1ccc(/N=C/C2=C3NC=C(C(=O)O)C(=O)N3C(C)CC2)cc1` (centres undefined), in the assay on Rattus norvegicus [1], the ED50 was determined as 8.96 µmol/kg.
As for `CCOC(=O)C1=CNC2=C(/C=N/c3ccccc3C(=O)O)CCC(C)N2C1=O` (centres undefined), in the assay on Rattus norvegicus [1], the ED50 is 24.8 µmol/kg.
Turning to `O=C([O-])c1cc(=O)c2c(OCC(O)COc3cccc4oc(C(=O)[O-])cc(=O)c34)cccc2o1.[Na+].[Na+]` [CROMOLYN SODIUM], the ID50 with Rattus norvegicus [3] was 55 nmol/kg; with Rattus norvegicus [4] it was 16 nmol/kg. Besides, the ED50 in the assay with Rattus norvegicus [1] came to 1 µmol/kg.
On to `CC1CCC(=NNc2ccccc2)c2ncc(C(=O)O)c(=O)n21` (centres undefined), for which the ED50 in the assay on Rattus norvegicus [1] is 0.6 µmol/kg.
For the molecule `O=C(O)C1=CNC2=C(/C=N/c3ccccc3)CCN2C1=O`, in the assay on Rattus norvegicus [1], the ED50 amounted to 15.4 µmol/kg.
On the same count and under the same terms, then `CC1CCN2C(=O)C(C(=O)O)=CNC2=C1/C=N/c1ccccc1C(=O)O` (centres undefined), with 100 µmol/kg.
For the molecule `CC1CCC(/C=N/c2ccc(Cl)cc2)=C2NC=C(C(=O)O)C(=O)N21` (centres undefined), the ID50 result in the assay with Rattus norvegicus [2] is on record as “Insoluble”.
For `CC1CCC(/C=N/c2ccc(O)cc2)=C2NC=C(C(=O)O)C(=O)N21` (centres undefined), the ED50 in the assay on Rattus norvegicus [1] was 1.2 µmol/kg.
Take `CC1CCC(/C=N/c2ccc(C(=O)O)cc2)=C2NC=CC(=O)N21` (centres undefined): the ED50 in the assay with Rattus norvegicus [1] is above 100 µmol/kg.
For `CC1CCC(/C=N/c2cccc(Cl)c2)=C2NC=C(C(=O)O)C(=O)N21` (centres undefined), the ID50 entry with Rattus norvegicus [2] was “Insoluble”.
As to `C[C@@H]1CC/C(=N\Nc2ccccc2)c2ncc(/C=C/C(=O)O)c(=O)n21`, the ED50 in the assay with Rattus norvegicus [1] is above 100 µmol/kg.
As to `C[C@@H]1CC/C(=N\Nc2ccccc2)c2ncc(C(=O)O)c(=O)n21`, the ED50 with Rattus norvegicus [1] was found to be 54.8 µmol/kg.
As for `CC1CCC(/C=N/c2ccc([N+](=O)[O-])cc2)=C2NC=C(C(=O)O)C(=O)N21` (centres undefined), the ID50 entry in the assay on Rattus norvegicus [2] is “Insoluble”.
On to `Cc1cccc(/N=C/C2=C3NC=C(C(=O)O)C(=O)N3[C@@H](C)CC2)c1`, for which the ED50 with Rattus norvegicus [1] was found to be 0.02 µmol/kg.
On the same count and under the same terms, the result for `CC1CC(/C=N/c2ccccc2C(=O)O)=C2NC=C(C(=O)O)C(=O)N2C1` (centres undefined) reads 48.1 µmol/kg.
Regarding `COc1ccc(/N=C/C2=C3NC=C(C(=O)O)C(=O)N3C(C)CC2)cc1` (centres undefined), the ID50 result in the assay with Rattus norvegicus [2] is on record as “Insoluble”.
Same read-out and setting: the result for `CC1CCC(/C=N/c2ccc(Br)cc2)=C2NC=C(C(=O)O)C(=O)N21` (centres undefined) reads “Insoluble”.
With `O=C(O)c1cnc2n(c1=O)CCCC/C2=N\Nc1ccccc1`, the ED50 with Rattus norvegicus [1] was determined as 14.4 µmol/kg.
As to `CC1CCC(/C=N/c2ccccc2O)=C2NC=C(C(=O)O)C(=O)N21` (centres undefined), the ED50 in the assay with Rattus norvegicus [1] was 4.11 µmol/kg.
Same read-out and setting: then `Cc1nc2n(c(=O)c1/C=C/C(=O)O)C(C)CC/C2=N\Nc1ccccc1` (centres undefined), with 0.29 µmol/kg.
Turning to `C[C@H]1CC/C(=N\Nc2ccccc2)c2ncc(C(=O)O)c(=O)n21`, the ID50 with Rattus norvegicus [3] came out at 5 nmol/kg; in the assay on Rattus norvegicus [4], 1 nmol/kg. For the same molecule, the ED50 in the assay with Rattus norvegicus [1] came to 0.3 µmol/kg.
As to `CC1CCC(/C=N/c2ccc3ccccc3c2)=C2NC=C(C(=O)O)C(=O)N21` (centres undefined), the ID50 entry in the assay with Rattus norvegicus [2] was “Insoluble”.
Consider `CC1CC/C(=N\Nc2ccccc2)c2ncc(/C=C/C(=O)O)c(=O)n21` (centres undefined), for which the ED50 in the assay with Rattus norvegicus [1] stood at 0.27 µmol/kg.
Regarding `O=C(O)C1=CNC2=C(/C=N/c3ccccc3C(=O)O)CCCCN2C1=O`, the ED50 with Rattus norvegicus [1] was 68.7 µmol/kg.
Still for that read-out and setting: the result for `CCOC(=O)C1=CNC2=C(/C=N/c3ccc(C(=O)O)cc3)CCC(C)N2C1=O` (centres undefined) reads 67.1 µmol/kg; that for `CC1CCC(/C=N/c2ccc(C(F)(F)F)cc2)=C2NC=C(C(=O)O)C(=O)N21` (centres undefined), above 100 µmol/kg; that for `O=C(O)C1=CNC2=C(/C=N/c3ccccc3C(=O)O)CCCN2C1=O`, 22.9 µmol/kg.
As to `CCOc1cccc(/N=C/C2=C3NC=C(C(=O)O)C(=O)N3C(C)CC2)c1` (centres undefined), the ID50 entry in the assay with Rattus norvegicus [2] is “Insoluble”.
Take `CC1CCC(/C=N/c2ccccc2)=C2NC(c3ccccc3)=C(/C=C/C(=O)O)C(=O)N21` (centres undefined): in the assay on Rattus norvegicus [2], the ID50 result is “Insoluble”.
Consider `CC1CC(/C=N/c2ccccc2)=C2NC=C(C(=O)O)C(=O)N21` (centres undefined), for which the ED50 in the assay on Rattus norvegicus [1] amounted to 20.2 µmol/kg.
For the molecule `CC1CCC(/C=N/c2cccnc2)=C2NC=C(C(=O)O)C(=O)N21` (centres undefined), the results for the ID50 in the assay on Rattus norvegicus [3] and in the assay on Rattus norvegicus [4] were 360 nmol/kg and 100 nmol/kg, respectively. Further, in the assay with Rattus norvegicus [1], the ED50 was 2.4 µmol/kg.
For the molecule `Cc1cccc(/N=C/C2=C3NC=C(C(=O)O)C(=O)N3C(C)CC2)c1` (centres undefined), the ID50 with Rattus norvegicus [3] amounted to 130 nmol/kg; with Rattus norvegicus [4] it was 2 nmol/kg. Also, in the assay with Rattus norvegicus [1], the ED50 was determined as 0.8 µmol/kg.
The like results for `CC1CCC(/C=N/c2ccc(CC(=O)O)cc2)=C2NC=C(C(=O)O)C(=O)N21` (centres undefined) were, in that order, 280 nmol/kg, 110 nmol/kg and 5.8 µmol/kg.
Take `Cc1ccc(/N=C/C2=C3NC=C(C(=O)O)C(=O)N3C(C)CC2)cc1` (centres undefined): the ED50 with Rattus norvegicus [1] was determined as 3.6 µmol/kg.
On to `CC1CCC(/C=N/c2ccccc2)=C2NC=C(C(=O)O)C(=O)N21` (centres undefined), for which the ID50 entry in the assay with Rattus norvegicus [2] is recorded as “Insoluble”.
Same read-out and setting: then `CCOC(=O)C1=CNC2=C(/C=N/c3ccccc3)CCC(C)N2C1=O` (centres undefined), with “Insoluble”.
In the case of `CC1CCC(/C=N/c2cccc(C(=O)O)c2)=C2NC=CC(=O)N21` (centres undefined), in the assay on Rattus norvegicus [1], the ED50 is above 100 µmol/kg.
Consider `CC1CCC(/C=N/c2cccc(Br)c2)=C2NC=C(C(=O)O)C(=O)N21` (centres undefined), for which the ID50 result in the assay with Rattus norvegicus [2] is “Insoluble”.

The values are drawn from ChEMBL document CHEMBL1122608, “Nitrogen bridgehead compounds. 44. New antiallergic 4H-pyrido[1,2-a]pyrimidin-4-ones. 4” (1984).
